# Source: PubChem
# Mot1-301 SUMO: SUMOylation pathway inhibition by Mot1-301 growth rescue; 320,000 tested, 1% active; AID 2716; growth rescue, % at 18.8 µM; S. cerevisiae Mot1-301 growth rescue, ATP luminescence, 38.5C; percent above DMSO median, 100 means doubled;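 active = every valid replicate shows activation above 250% relative to neutral control wells; inactive = the rest, any valid replicate at or below 250%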;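 note: OY570 slx delta 5 strain wells were the positive control but not used for scaling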
# ARFGAP1 inh: inhibits rat ARF GTPase activating protein 1. Arfgap1-stimulated ARF1 GTP hydrolysis, GDP FP detection. 360,000 tested, 0.26% active. AID 651572. Q62848. inhibition, % at 16.5 µM;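 active = inhibition above a per-plate limit, mean inhibition of low control wells plus 3 SD, cut at about 25% in these data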;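 note: 0% = DMSO wells with enzyme and 100% = wells lacking Arfgap1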
# Target sequence (Q62848 1-136 limits assumed): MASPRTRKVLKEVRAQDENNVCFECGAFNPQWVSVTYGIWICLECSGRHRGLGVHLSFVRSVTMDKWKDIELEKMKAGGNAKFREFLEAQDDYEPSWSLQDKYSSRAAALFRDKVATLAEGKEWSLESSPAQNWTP
#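 System: truncated rat Arfgap1 GAP domain / Medium: HEPES-based buffer, pH 7.5 / Also added: N-terminally truncated human ARF1-GTP substrate / Incubation: enzyme reaction 120 min at 25 °C after 20 min preincubation / Measured by: FP of antibody-bound GDP Alexa 633 tracer, ex 620/em 688 nm / Replicates: singlicate, each compound tested once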
# C2C12 statin: suppression of simvastatin myotoxicity | rescue of ATP level, % at 7.49 µM | 330,000 tested, 0.78% active | C2C12 myotubes + simvastatin, ATP luminescence, 48 h; scaled: DMSO 0, geranylgeraniol control 100;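 active = mean ATP rescue above about 67%, or every replicate alone reaching that limit, limit read from the data, passing the limit was not always enough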;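 note: myotubes were challenged with 10 µM simvastatin during compound exposure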
# APOBEC3A inh: human APOBEC3A DNA deaminase inhibition; P31941; recombinant A3A, FAM/TAMRA ssDNA deamination fluorescence; inhibition, % at 20 µM; 330,000 tested, 0.41% active;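 active = at least 40% inhibition at 20 µM here, with at most 30% in a related deaminase screen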;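 note: plate controls were A3A with DMSO for no effect and wells lacking A3A enzyme for full effect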
# Target sequence (P31941 whole entry, looked up): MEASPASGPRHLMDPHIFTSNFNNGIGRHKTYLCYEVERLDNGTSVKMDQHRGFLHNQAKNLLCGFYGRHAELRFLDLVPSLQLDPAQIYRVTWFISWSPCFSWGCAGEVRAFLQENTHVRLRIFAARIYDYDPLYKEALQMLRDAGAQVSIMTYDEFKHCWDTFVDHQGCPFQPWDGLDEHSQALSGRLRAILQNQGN
# ASAP1 GAP inh: ASAP1 ArfGAP inhibition; Q9ULH1; ASAP1-stimulated ARF1 GTP hydrolysis, GDP FP detection; inhibition, % at 16.5 µM; 360,000 tested, 0.19% active; in the data active = inhibition above about 25%;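 note: 0% = vehicle with enzyme and substrate and 100% = no enzyme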
# A3G deaminase: blocks human APOBEC3G single-stranded DNA deamination; 330,000 tested, 0.28% active; inhibition, % at 20 µM; recombinant A3G, ssDNA deamination FAM/TAMRA fluorescence; Q9HC16; AID 493012;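 active = inhibition of at least 40% at 20 µM, with no more than 30% in the related APOBEC3A deaminase screen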;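 note: plate controls were DMSO wells with A3G for no effect and wells lacking A3G enzyme for full effect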
# Target sequence (Q9HC16 whole entry, looked up): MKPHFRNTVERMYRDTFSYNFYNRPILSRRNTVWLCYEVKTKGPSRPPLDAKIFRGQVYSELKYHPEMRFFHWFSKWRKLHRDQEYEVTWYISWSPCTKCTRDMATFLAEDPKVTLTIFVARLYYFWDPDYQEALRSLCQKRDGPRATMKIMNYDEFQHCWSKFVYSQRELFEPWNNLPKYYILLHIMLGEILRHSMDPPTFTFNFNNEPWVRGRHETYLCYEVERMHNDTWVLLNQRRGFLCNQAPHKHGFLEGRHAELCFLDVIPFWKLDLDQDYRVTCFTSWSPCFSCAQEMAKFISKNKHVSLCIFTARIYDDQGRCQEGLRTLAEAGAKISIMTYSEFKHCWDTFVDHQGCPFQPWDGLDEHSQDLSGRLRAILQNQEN
# Yeast Mot1 SUMO: inhibits SUMO pathway, affecting Mot1-301 yeast growth; shares compounds with Mot1-301 SUMO; S. cerevisiae Mot1-301 galactose growth, ATP luminescence, 24 h; -100 = growth of slx-deleted rescue strain; growth activity, percent, % at 42 µM; 2,300 tested, under 10 active; AID 493004;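 active = Signal drops as the depositor expects, and the fitted half-maximal dose is no more than ten times the top valid tested dose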;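 note: more negative values mean stronger growth rescue toward the control strain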
# A3A conf: confirmation of human APOBEC3A DNA deaminase inhibitors; shares compounds with APOBEC3A inh; recombinant A3A, ssDNA deaminase UDG fluorescence assay; AID 493151; 1,400 tested, 63% active; inhibition, % at 20 µM;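 active = inhibition reaching a set limit, 80% of the first screen's cutoff, at 20 µM in any replicate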;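 note: plate controls were DMSO wells with A3A for no effect and wells lacking A3A enzyme for full effect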
# UDG ctr A3A: UDG inhibition in APOBEC3A counter-screen; shares compounds with APOBEC3A inh; UDG counterscreen, FAM/TAMRA uracil oligo fluorescence; inhibition, % at 20 µM; 1,000 tested, under 10 active; call rule not given here
# Starred values were filed as active, the others as inactive; nt = no result given; + = active, no number; ! = not active in a repeat. Only some compounds are listed: those with a hit (about 2.1% of all), similar ones and a draw of the others.
SMILES,Mot1-301 SUMO,ARFGAP1 inh,C2C12 statin,APOBEC3A inh,ASAP1 GAP inh,A3G deaminase,Yeast Mot1 SUMO,others
Fc1ccc2c(c1)nnn2C1CCN(Cc2nnnn2C2CCCCC2)CC1,733*,-9,-12,-2,-5,-3,0,
O=Cc1cn(Cc2ccccc2F)c2ccccc12,+,-4,nt,45*,-7,14,0,A3A conf=28
CCCN1[C@@H]2Cn3c(ccc(-c4cccc(C(=O)N(C)C)c4)c3=O)[C@H]1[C@@H](C(=O)OC)[C@@H]2CO,nt,nt,19,nt,nt,nt,nt,
COc1cc2c(cc1O)C[C@H]1NCCc3cc4c(c-2c31)OCO4,-3,5,20,61*,-4,19,nt,A3A conf=34*
COc1cccc(-c2ccc3n(c2=O)C[C@H]2[C@H](CO)[C@@H](C(=O)O)[C@@H]3N2Cc2ccccc2F)c1,nt,nt,-14,nt,nt,nt,nt,
COc1ccc2[nH]cc(CCN=C(N)N)c2c1,245,-8,3,54*,7,14,nt,A3A conf=28*;UDG ctr A3A=-2
CC(=O)c1ccc2c(c1)C1C(Cl)C(Sc3ccccc3[N+](=O)[O-])CC1C(C(=O)O)N2 (stereo not given),-16,0,nt,nt,-1,nt,nt,
COC(=O)C[C@@H]1CC[C@H]2NC[C@@H](O)COC[C@@H]2O1,nt,nt,-6,nt,nt,nt,nt,
COc1cccc(Oc2coc3cc(OC(=O)N(C)C)ccc3c2=O)c1,12,-2,3,99*,-7,-5,nt,A3A conf=6;UDG ctr A3A=1
Clc1cnc(Oc2ccc(Oc3ncc(Cl)cc3Cl)cc2)c(Cl)c1,623*,3,-1,-5,5,-1,0,
COc1ccc2[nH]cc(CCNCc3cccnc3)c2c1,5,6,3,-5,-5,-4,nt,
Nc1c(C(=O)NCc2ccco2)c2nc3ccccc3nc2n1Cc1ccccc1,149,4,nt,-2,1,-5,nt,
Cc1ccccc1NC1=NCCCS1,469*,4,nt,9,0,-1,0,
CCC(=O)N1[C@@H]2c3ccc(-c4cccc(F)c4)c(=O)n3C[C@H]1[C@H](CO)[C@H]2C(=O)OC,nt,nt,-11,nt,nt,nt,nt,
[N-]=[N+]=NCCN1CCC(O)CCC1=O (stereo not given),+,2,-1,9,-6,7,0,
CCN(CC)c1ccc(N=Cc2c(O)n(Cc3ccccc3)c(=O)[nH]c2=O)cc1,385*!,3,-43,-4,3,-5,0,
O=C(O)[C@H]1[C@H](CO)[C@H]2Cn3c(ccc(-c4cncnc4)c3=O)[C@@H]1N2C(=O)NC1CCCC1,nt,nt,3,nt,nt,nt,nt,
CN1C2CCC1CC(OC(=O)c1cccc(O)c1)C2 (stereo not given),nt,5,13,nt,10,nt,nt,
COc1ccc(-c2ccc([C@H]3[C@@H](CO)N4CCCCN(C(=O)Cc5ccncc5)C[C@H]34)cc2)cc1,nt,nt,-12,nt,nt,nt,nt,
COC(=O)[C@H]1[C@H](CO)[C@H]2Cn3c(ccc(/C=C/c4ccccc4)c3=O)[C@@H]1N2C(=O)C1CCC1,nt,nt,35,nt,nt,nt,nt,
CCOP(=O)(Cc1cc(C(=O)CC)c(C)o1)OCC,658*,6,nt,-2,-9,1,0,
COC(=O)C[C@H]1CC[C@H]2NC[C@H](O)COC[C@@H]2O1,nt,nt,-2,nt,nt,nt,nt,
CN1C2CCC1CC(OC(=O)c1ccc([N+](=O)[O-])cc1)C2 (stereo not given),474*,-5,nt,1,7,-3,0,
C/C(=N\NC(=O)c1ccccc1)c1c(O)n(Cc2ccccc2)c(=O)[nH]c1=O,-14,-7,nt,1,9,-6,nt,
O=C(O)[C@@H]1[C@@H](CO)[C@@H]2Cn3c(ccc(C4=CCCCC4)c3=O)[C@H]1N2C(=O)Cc1ccccn1,nt,nt,-40,nt,nt,nt,nt,
SMILES,Mot1-301 SUMO,ARFGAP1 inh,C2C12 statin,APOBEC3A inh,ASAP1 GAP inh,A3G deaminase,Yeast Mot1 SUMO,others
CN1C(=O)C(=Cc2ccc(N3CCCCC3)o2)C(=O)N(C)C1=S,848*,4,nt,3,1,-3,0,
Cc1ccc(/C=C2/C(=O)NC(=O)N(CCc3ccc(F)cc3)C2=O)o1,3,-2,nt,-2,4,-5,nt,
CCC12CN3CCN(CC(C3)/C1=N/NC(=O)c1ccncc1)C2,507*,-1,2,-3,-18,-5,1,
COC(=O)[C@H]1[C@H](CO)[C@H]2Cn3c(cccc3=O)[C@@H]1N2C(=O)C1CCCC1,nt,nt,-9,nt,nt,nt,nt,
COC(=O)[C@H]1[C@H](CO)[C@H]2Cn3c(cccc3=O)[C@@H]1N2C(=O)C1CC1,nt,nt,15,nt,nt,nt,nt,
CCCC[N+]12CCC(CC1)C(=C(c1ccccc1)c1ccccc1)C2,-10,5,nt,97*,-6,12,nt,A3A conf=71*;UDG ctr A3A=0
COc1cccc(-c2ccc3n(c2=O)C[C@@H]2[C@@H](CO)[C@H](C(=O)O)[C@H]3N2Cc2ccccc2F)c1,nt,nt,14,nt,nt,nt,nt,
O=C1NC(=O)N(CCc2ccc(F)cc2)C(=O)/C1=C/c1ccco1,nt,-8,nt,74*,0,27,nt,A3A conf=52*;UDG ctr A3A=6
CN1C(=O)NC(=O)[C@]2(Cc3ccccc3N3CCN(c4ccccc4)CC32)C1=O (stereo not given in full),663*,-16,11,1,-2,13,1,
CC(C)Oc1ccc(C2(C#N)CC[N+](C)(C)CC2)cc1,670*,-2,nt,0,-9,-3,1,
O=[N+]([O-])c1cccc(O)c1,16,4,6,2,8,-2,nt,
O=[N+]([O-])c1cc(S(=O)(=O)c2ccc(O)c([N+](=O)[O-])c2)ccc1O,8,4,nt,70*,-4,14,nt,A3A conf=84*;UDG ctr A3A=1
CC=Cc1ccc2n(c1=O)C[C@H]1[C@H](CO)[C@@H](C(=O)OC)[C@@H]2N1C(=O)CC (mixture of isomers),nt,nt,-6,nt,nt,nt,nt,
COc1cc2c(cc1OC)-c1c(OC)c(OC)cc3c1C(C2)N(C)CC3 (stereo not given),-13,-7,-17,3,-3,-3,nt,
COc1ccc(C2(C#N)CC[N+](C)(C)CC2)cc1,-9,9,13,-2,3,-4,nt,
Cc1cccc(S(=O)(=O)N2[C@@H]3Cn4c(ccc(-c5cccc(F)c5)c4=O)[C@H]2[C@@H](C(=O)O)[C@@H]3CO)c1,nt,nt,-17,nt,nt,nt,nt,
Cn1c(O)c(C(c2ccccn2)c2c(O)n(C)c(=S)n(C)c2=O)c(=O)n(C)c1=S,477*,-9,nt,3,-2,-1,0,
N=c1c[n+](C2CCCCC2)[n-]o1,484*,6,1,-3,-5,-10,1,
